High-throughput results from PubChem.
Sampled rows, rich in hits. Any-hit rate of the full collection: about 3.4%.
TAAR1 antagonist = antagonists of human TAAR1; CHO RD-HGA16 TAAR1, Fluo-8 calcium fluorescence, antagonist; inhibition, % at 3 µM; hit rate 1.5% among 360,000; AID 624466;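 active = inhibition above a per-plate cutoff, the mean inhibition of test compounds on that plate plus 3 SD, cut at about 49% in these data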;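 also: 0% = DMSO plus EC80 beta-PEA response and 100% = DMSO alone without agonist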
Target sequence (Q96RJ0 whole entry, looked up): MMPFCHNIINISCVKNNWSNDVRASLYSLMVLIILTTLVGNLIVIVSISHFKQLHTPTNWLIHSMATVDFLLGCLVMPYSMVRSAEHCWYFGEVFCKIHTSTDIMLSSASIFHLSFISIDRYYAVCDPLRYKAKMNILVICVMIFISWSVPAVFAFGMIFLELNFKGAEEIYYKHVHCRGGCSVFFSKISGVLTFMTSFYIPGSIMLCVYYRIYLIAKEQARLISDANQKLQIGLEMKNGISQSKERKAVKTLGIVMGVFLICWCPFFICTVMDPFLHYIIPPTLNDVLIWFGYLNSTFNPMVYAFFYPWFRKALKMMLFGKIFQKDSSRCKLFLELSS
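Material: RD-HGA16 CHO cells with stable hTAAR1 and Gα16; Dosing: single nominal final test compound concentration of 3 µM; Schedule: seeding 17-24 h prior, 75-min 37 °C, 30-min RT dye loading; Detection: kinetic Fluo-8 calcium fluorescence measurement; Measure: % inhibition from peak post-agonist over basal fluorescence ratio; Benchmarks: vehicle and agonist controls.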
zfTRPN1 agonist = zebrafish TRPN1 (NompC) channel agonism | HEK293 zebrafish TRPN1-YFP, Fluo-8 calcium fluorescence; 100% = response to 87 µM carbachol | activation, % at 3 µM | hit rate 0.18% among 220,000 | AID 1424;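 active = activation above its plate's cutoff, the mean activation of test wells on that plate plus 3 SD, cut at about 19% in these data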;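 also: 0% = DMSO alone and 100% = 87 µM carbachol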
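Material – zebrafish TRPN1-YFP in HEK293 cells · Doses – 3 µM single point · Schedule – dye 1 h 37 °C plus 30 min RT · Signal – Fluo-8 calcium fluorescence, excitation 470-495 nm, emission 515-575 nm · Read-out – % activation versus carbachol response · Control set – carbachol high, DMSO low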
TRPML3 ag = human mucolipin-3 channel agonism; Q8TDD5; HEK293 TRPML3-YFP, Fluo-8 calcium fluorescence; 100% = the carbachol control signal; activation, % at 3 µM; hit rate 0.29% among 220,000;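 active = activation above its plate's cutoff, the mean activation of the plate's test wells plus 3 SD, cut at about 12% in these data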;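 also: 0% = DMSO only wells and 100% = carbachol wells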
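Test system – HEK293 line with stable expression of human TRPML3-YFP channel · Control set – carbachol 87 µM final as high control (100%), DMSO as low control (0%) · Signal – Fluo-8 calcium dye fluorescence, ex 470-495, em 515-575 nm · Incubation – 1-h 37 °C dye load, 5-s basal, 120-s post-compound reads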
GPR7 antagonist = blocks human GPR7 receptor signaling; P48145; GPR7-expressing cells, fluorescence antagonist assay; inhibition, % at 4.4 µM; hit rate 1.1% among 290,000; in the data active = inhibition above about 16%, passing the limit was not always enough;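 also: cells stimulated with the agonist NPW; 0% = agonist with vehicle and 100% = vehicle without agonist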
Target sequence (P48145 whole entry, looked up): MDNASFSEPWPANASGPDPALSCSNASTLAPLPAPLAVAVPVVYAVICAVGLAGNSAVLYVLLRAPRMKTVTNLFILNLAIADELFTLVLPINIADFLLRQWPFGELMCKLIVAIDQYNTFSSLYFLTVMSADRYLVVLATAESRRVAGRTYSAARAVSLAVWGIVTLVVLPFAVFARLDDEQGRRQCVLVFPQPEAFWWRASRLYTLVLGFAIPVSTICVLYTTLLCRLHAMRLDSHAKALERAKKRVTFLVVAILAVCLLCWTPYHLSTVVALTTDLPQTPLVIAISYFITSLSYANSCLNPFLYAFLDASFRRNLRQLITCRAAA
TAAR1 agonist = human TAAR1 agonism; hit rate 0.99% among 360,000; activation, % at 3 µM; CHO RD-HGA16 TAAR1, Fluo-8 calcium fluorescence; vehicle wells 0%, saturating PEA agonist 100%; AID 624467; Q96RJ0;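 active = activation above the mean activation of all test compounds in the run plus 3 SD, cut at about 38% in these data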
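System: CHO-derived RD-HGA16 cells with stable Gα16 and human TAAR1 / Times: 17-24 h plating, Fluo-8 75 min 37 °C, 30 min RT / Technique: calcium-sensitive Fluo-8 signal, excitation 470-495, emission 515-575 nm / Measure: % activation relative to PEA EC100 response / Benchmarks: DMSO and PEA EC100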
LANA-H2B inh = blocks KSHV LANA binding to histone H2A/H2B; cell-free LANA-H2A/H2B peptide, fluorescence polarization; Q9QR71; inhibition, % (concentration not given with the values); hit rate 0.6% among 320,000; in the data active = inhibition mostly above about 10%, no sharp cut-off; inactive = mostly below about 6.7%
* marks the source's active call; other numbers are inactive results; i = inactive; . = no result shown; + = active, no number.

SMILES | TAAR1 antagonist | zfTRPN1 agonist | TRPML3 ag | GPR7 antagonist | TAAR1 agonist | LANA-H2B inh
CSCCC(NC(=O)COc1ccccc1)C(=O)N(C)Cc1ccc(SC)cc1 (stereo not given) | 52* | . | . | . | 19 | -2
CC(C)Cn1c(N)c(C(=O)NCC2CCCO2)c2nc3ccccc3nc21 (stereo not given) | 27 | 1 | 1 | 15 | 20 | 4
O=C1c2ccccc2C(=O)N1CCCCc1cn(C[C@H]2CC[C@@H]([C@@H]3CC[C@H](Cn4cc(CCCCN5C(=O)c6ccccc6C5=O)nn4)O3)O2)nn1 | 55* | . | . | . | 20 | 3
COc1ccc(OC)c(CCNC(=O)Cn2sc3nc(C)cc(C)c3c2=O)c1 | . | 2 | 0 | 16* | . | -3
COc1ccccc1Nc1ccc(NC(=O)c2cccc([N+](=O)[O-])c2C)cc1 | 51* | . | . | 7 | -1 | -2
O=C(N[C@H](Cc1ccccc1)C(=O)N1CCN(CC(=O)N2CCCC2)CC1)[C@H]1O[C@@H](n2ccc(=O)[nH]c2=O)[C@H](O)[C@@H]1O | -4 | . | . | . | 2 | .
Cc1ccc(C(=O)N2NC(c3ccc(F)cc3)C3C(=O)N(c4ccc(C)c(C)c4)C(=O)C32)cc1 (stereo not given) | 5 | 3 | 2 | -6 | 38* | 1
O=C(O)c1cccc(NC(=O)c2ccccc2NC(=O)c2ccccc2F)c1 | -10 | . | . | -10 | 5 | 17*
CCc1nnc(NC(=O)C2c3ccccc3Oc3ccccc32)s1 | -24 | 2 | 1 | -8 | 51* | -6
CCOC(=O)N(C)C[C@H]1OCc2cnnn2CCCC(=O)N([C@H](C)CO)C[C@@H]1C | -27 | . | . | . | 5 | .
COCCCNC(=O)C[C@H]1C[C@@]2(C(=O)OC)C(=C[C@H](C3CCCC3)O[C@@H]2C)N(Cc2ccccc2)C1=O | -30 | . | . | . | 0 | .
O=C(Cc1ccc(Cl)cc1)Nc1ncc([N+](=O)[O-])s1 | 1 | 22* | 10 | 8 | 10 | .
O=C(Nc1ccc(S(=O)(=O)C(F)F)cc1)c1cccc(S(=O)(=O)N2CCOCC2)c1 | 60* | 8 | 1 | 8 | 36 | 3
Cc1ccc(CN2C(=O)C(=O)c3cc(C)ccc32)cc1 | 33 | . | . | . | 5 | -6
O=C(NCC1COc2ccccc2O1)c1ccc(Cl)c(S(=O)(=O)N2CCOCC2)c1 (stereo not given) | 8 | . | . | . | 7 | -3
CCn1ccnc1CN(C)Cc1cn(-c2cc(C)ccc2C)nc1-c1ccccc1 | 11 | -1 | -1 | -16 | 20 | 20*
CCOC(=O)C1CCCN(C(=O)c2cc(COc3ccc(C)nc3)on2)C1 (stereo not given) | 4 | . | . | 6 | 18 | 18*
COc1cccc(N/C=C/C(=O)c2ccc(Cl)cc2)c1 | 1 | -1 | 0 | -7 | -2 | i
Cc1nn(C(C)C(=O)NCCCc2ccccc2)c(=O)c2nn(-c3ccccc3)c(C)c12 (stereo not given) | -13 | . | . | -18 | 0 | -3
O=C(O)c1ccccc1SCc1csc(-c2ccccc2)n1 | -16 | . | . | -13 | 0 | 12*
Oc1ccc(C23CCCC2C2(CCCC2)c2ccc(O)cc2O3)c(O)c1 (stereo not given) | 99* | . | . | . | 71* | -6
CCN(C[C@H]1N[C@@](Cc2ccccc2)(C(=O)OC)[C@H]2C(=O)N(C)C(=O)[C@@H]12)C(=O)NC(C)C | 3 | . | . | . | 2 | +
CC(C)CC1C(=O)N(Cc2cn(CCC3OCCO3)nn2)CCS(=O)(=O)N1Cc1ccc(-c2cccc(N(C)C)c2)cc1 (stereo not given) | 52* | . | . | . | 19 | .
CCOC(=O)c1ccc(NC(=O)OC[C@@H]2CSCCS(=O)(=O)N2)cc1 | 7 | . | . | . | 17 | .
O=[N+]([O-])c1ccc(OCCOCCOc2ccc([N+](=O)[O-])cc2)cc1 | 0 | 0 | 1 | 7 | 0 | 6
SMILES | TAAR1 antagonist | zfTRPN1 agonist | TRPML3 ag | GPR7 antagonist | TAAR1 agonist | LANA-H2B inh
CCOc1ccc(C(=O)Nc2ccc(S(=O)(=O)N3CCN(C)CC3)cc2)cc1 | -23 | . | . | -21 | 4 | 15*
O=C(CSCC(=O)NN=Cc1ccccc1O)NN=Cc1ccccc1O | 2 | . | . | . | 30 | .
CC1(C(=O)NCc2ccccc2)CN(S(C)(=O)=O)CC(=O)N1Cc1ccco1 (stereo not given) | 4 | . | . | . | 1 | .
CNc1nc(-c2ccc(S(=O)(=O)N3CCCCC3)cc2)cs1 | 12 | . | . | . | 2 | 15*
CN(C)c1cccc2c(S(=O)(=O)NCC3CCN(C(=O)C(=O)c4cccs4)CC3)cccc12 | -20 | . | . | . | 2 | .
COc1ccc(C)cc1S(=O)(=O)N1CCCC(C(=O)N2CCN(c3ccccc3F)CC2)C1 (stereo not given) | -4 | . | . | -8 | 3 | -1
CCOC(=O)C1CCCN(C(=S)Nc2ccc(F)cc2)C1 (stereo not given) | 30 | 0 | 1 | -2 | 51* | -7
O=C(COc1ccc([N+](=O)[O-])cc1Cl)N1CCc2ccccc21 | 3 | . | . | . | 1 | -1
COc1ccc(C2=NCC(CSc3nnc(-c4ccc5c(c4)OCO5)o3)S2)cc1 (stereo not given) | 50* | 1 | 1 | -1 | 8 | 7
COc1ccc(CCNC(=O)CS(=O)Cc2nc(-c3ccccc3Cl)oc2C)cc1OC (stereo not given) | -33 | . | . | -11 | 6 | 17*
Cn1c(N)c(C(=O)COC(=O)/C=C/c2ccc(Cl)cc2)c(=O)n(C)c1=O | 30 | . | . | . | 17 | 92*
O=C(NCC(c1ccco1)N1CCc2ccccc2C1)c1ccccc1Br (stereo not given) | 7 | . | . | . | 35 | 1
O=C(NC1CC1)c1[nH]c(C(F)(F)F)nc1-c1ccccc1 | -5 | . | . | . | 1 | .
C[C@@H]1CN([C@@H](C)CO)C(=O)CCCn2cc(nn2)CO[C@H]1CN(C)C(=O)Cc1ccccc1 | -9 | . | . | . | 0 | .
COc1c(Cl)cc(Cl)cc1C(=O)Nc1ccc(NC(=O)c2cccs2)cc1 | 69* | 1 | 0 | -8 | 16 | -3
O=C(NC1CCCC1)[C@@H]1CCCN1C(=O)[C@@H](NS(=O)(=O)c1ccc(F)cc1F)c1ccccc1 | -14 | . | . | . | 1 | .
O=c1c(C(c2ccccc2)c2c(O)sc3ccccc3c2=O)c(O)sc2ccccc12 | 17 | -1 | 0 | -8 | 1 | 11*
Cc1cnn(C(=S)NCc2ccc(Cl)cc2)c1 | 4 | -1 | 0 | -3 | 9 | 4
Clc1ccc(Nc2ccc(NCc3ccccc3)nn2)cc1 | 39 | -2 | 0 | 19* | 37 | -4
COC(=O)Nc1sc2c(c1C(=O)NCc1ccco1)CCC2 | -3 | -2 | 0 | -2 | 8 | -4
C[C@@H]1CN([C@@H](C)CO)C(=O)c2cc(N(C)C)ccc2O[C@@H](C)CCCCO[C@@H]1CN(C)Cc1ccc2c(c1)OCO2 | -18 | . | . | . | -2 | .
CCCCNc1c(-c2ccc(-c3ccc(C(C)=O)cc3)c(OC)c2)nc2cc(C)ccn12 | 56* | . | . | . | 3 | -5
